The source made the active and inactive calls. No cut-off for these calls is given here.
Columns and labels:
D-aspartate oxidase = target: T1, D-aspartate oxidase (Homo sapiens, UniProt Q99489); experiment: Inhibition of human recombinant DDO expressed in sf9 insect cells assessed as degradation of D-aspartic acid by fluorescence assay
T1 sequence (Q99489 whole entry): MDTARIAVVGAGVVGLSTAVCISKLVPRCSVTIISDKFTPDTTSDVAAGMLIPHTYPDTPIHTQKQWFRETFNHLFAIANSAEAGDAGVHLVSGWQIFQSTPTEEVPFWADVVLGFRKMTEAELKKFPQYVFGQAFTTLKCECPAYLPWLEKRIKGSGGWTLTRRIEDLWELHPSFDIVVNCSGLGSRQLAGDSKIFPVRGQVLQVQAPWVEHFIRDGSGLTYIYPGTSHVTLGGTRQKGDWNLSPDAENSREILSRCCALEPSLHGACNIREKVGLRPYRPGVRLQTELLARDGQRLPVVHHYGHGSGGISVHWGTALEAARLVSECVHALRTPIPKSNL

D-amino-acid oxidase = D-amino-acid oxidase (Rattus norvegicus, UniProt O35078); experiment: Inhibition of rat recombinant DAAO expressed in sf9 insect cells assessed as degradation of D-serine by fluorescence assay
D-amino-acid oxidase, sequence (O35078 whole entry): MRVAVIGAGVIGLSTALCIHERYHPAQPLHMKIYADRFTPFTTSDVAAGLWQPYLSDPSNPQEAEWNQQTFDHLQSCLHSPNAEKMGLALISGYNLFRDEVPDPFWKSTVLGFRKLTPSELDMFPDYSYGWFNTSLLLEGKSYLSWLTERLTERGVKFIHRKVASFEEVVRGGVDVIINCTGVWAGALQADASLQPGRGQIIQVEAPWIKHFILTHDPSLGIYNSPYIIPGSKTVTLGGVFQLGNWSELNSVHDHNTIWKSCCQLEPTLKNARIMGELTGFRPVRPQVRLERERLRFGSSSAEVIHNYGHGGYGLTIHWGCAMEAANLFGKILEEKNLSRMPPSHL

[1] = Dissociation constant, pKa of the compound; type: physicochemical
[2] = Ratio of drug level in brain to plasma in 129/SVEV mouse at 10 mg/kg, sc after 4 hrs; conditions: read-out: BPR
[3] = Displacement of [3H]glycine from NMDA receptor at 10 uM
[4] = Clearance in Sprague-Dawley CD rat plasma at 3 mg/kg, po and 1 mg/kg, iv; type: ADME, organism-based
Rattus norvegicus = experiment: Volume of distribution in Sprague-Dawley CD rat at 3 mg/kg, po and 1 mg/kg, iv; type: ADME, organism-based; conditions: in vivo
[5] = Half life in Sprague-Dawley CD rat at 3 mg/kg, po and 1 mg/kg, iv; type: ADME, organism-based; conditions: in vivo
[6] = Oral bioavailability in Sprague-Dawley CD rat at 3 mg/kg; type: ADME, organism-based; conditions: in vivo
[7] = Cmax in Sprague-Dawley CD rat at 3 mg/kg, po; type: ADME, organism-based; parameters: dose 3 mg/kg, route oral; conditions: in vivo
[8] = Ratio of drug level in brain to plasma in Sprague-Dawley CD rat at 56 mg/kg, sc after 4 hrs; type: ADME, organism-based; parameters: dose 56 mg/kg, route subcutaneous; conditions: read-out: BPR
[9] = Fraction unbound in Sprague-Dawley CD rat brain at 56 mg/kg, sc after 4 hrs; type: ADME, organism-based; parameters: dose 56 mg/kg, route subcutaneous
Brain [10] = experiment: Free drug level in Sprague-Dawley CD rat brain at 56 mg/kg, sc after 4 hrs; type: ADME, organism-based; parameters: dose 56 mg/kg, route subcutaneous; conditions: in vivo
Brain [11] = experiment: Free drug level in 129/SVEV mouse brain at 10 mg/kg, sc after 4 hrs; conditions: in vivo
Mus musculus = experiment: Elevation of D-serine level in 129/SVEV mouse cerebellum at 10 mg/kg, sc after 4 hrs by LC/MS-MS analysis; type: functional, organism-based; parameters: dose 10 mg/kg
Outline: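 Male rats (1-2 mL/kg) or male mice (10 mL/kg) received compound or vehicle sc in 5% DMSO/5% Cremophor EL/90% saline. At 4 h, cerebella were taken under CO2 anesthesia, homogenized in 3 volumes PBS and extracted with 16 volumes acetonitrile, and the supernatant was dried.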

Work on `Cc1cccc2cc(O)c(=O)[nH]c12` yielded an IC50 (D-aspartate oxidase) of 31.6 µM.

Work on `O=C(O)c1cc2occc2[nH]1` yielded an IC50 (D-amino-acid oxidase) of 424 nM, a pKa [1] of 4 and a Kp at 4 h [2] of 0.8. The IC50 (D-aspartate oxidase) was over 19.5 µM.

Molecule `O=c1[nH]c2cccc(Cl)c2cc1O` has an IC50 (D-amino-acid oxidase) of 40 nM, an inhibition [3] of under 50% and an IC50 (D-aspartate oxidase) of 206 µM.

`CCc1cccc2cc(O)c(=O)[nH]c12` gave an IC50 (D-aspartate oxidase) of over 50 µM.

With `O=c1[nH]c2cccnc2cc1O` the IC50 (D-aspartate oxidase) was over 50 µM.

`CCc1cccc2[nH]c(=O)c(O)cc12` gave an inhibition [3] of under 50%.

`O=c1[nH]c2cccc(F)c2cc1O` gave an inhibition [3] of under 50% and an IC50 (D-aspartate oxidase) of 64 µM.

For `O=c1[nH]c2c(F)cccc2cc1O`, the inhibition [3] was under 50%.

Molecule `Cc1c(O)c(=O)[nH]c2ccccc12` has an IC50 (D-aspartate oxidase) of 32.3 µM.

`O=c1[nH]c2ccc(F)cc2cc1O` gave a clearance [4] of 72 mL/min/kg, a Vd (Rattus norvegicus) of 2.3 L/kg and a half-life [5] of 54 min. It also gave a bioavailability [6] of 44%, a Cmax [7] of 216 ng/mL and an inhibition [3] of under 50%.

In the case of `O=c1[nH]c2ccc(Cl)cc2cc1O`, the IC50 (D-aspartate oxidase) is reported as over 50 µM.

In the case of `O=c1[nH]c2cc(F)ccc2cc1O`, the clearance [4] is reported as 15 mL/min/kg, the Vd (Rattus norvegicus) is reported as 1.2 L/kg and the half-life [5] is reported as 324 min. The bioavailability [6] was 38%, the Cmax [7] was 754 ng/mL and the inhibition [3] was under 50%. It also gave an IC50 (D-aspartate oxidase) of 22.4 µM.

In the case of `O=c1[nH]c2cnccc2cc1O`, the IC50 (D-aspartate oxidase) is reported as over 50 µM.

In the case of `Cc1cc(C(=O)O)n[nH]1`, the pKa [1] is reported as 4.

`Cc1cccc2[nH]c(=O)c(O)cc12` gave an inhibition [3] of under 50%.

`O=c1[nH]c2ccccc2cc1O` showed a clearance [4] of 46 mL/min/kg, a Vd (Rattus norvegicus) of 10.8 L/kg and a bioavailability [6] of 0.9%. The Cmax [7] was 5.5 ng/mL, the Kp at 4 h [8] was 0.7 and the fraction unbound at 4 h [9] was 0.22. For the same molecule, the Drug uptake (Brain [10]) was 670 nM, the inhibition [3] was 29% and the pKa [1] was 8.7. For the same molecule, the Drug uptake (Brain [11]) was 15 nM and the Kp at 4 h [2] was 2.

`O=c1[nH]c2ccncc2cc1O` gave an IC50 (D-aspartate oxidase) of over 36 µM.

Molecule `O=c1[nH]c2nccnc2cc1O` has an IC50 (D-aspartate oxidase) of over 50 µM.

For `O=c1[nH]c2c(Cl)cccc2cc1O`, the IC50 (D-aspartate oxidase) was over 43.4 µM.

Molecule `Oc1noc2cc(Cl)ccc12` has a pKa [1] of 4.

In the case of `O=c1[nH]c2ncc(F)c(Cl)c2cc1O`, the Activity (Mus musculus) is reported as “Active”, the Drug uptake (Brain [11]) is reported as 12 nM and the Kp at 4 h [2] is reported as 0.1.

`Cc1ccc2cc(O)c(=O)[nH]c2c1` showed an IC50 (D-aspartate oxidase) of 21.5 µM.

With `O=c1[nH]c2ncccc2cc1O` the inhibition [3] was under 50% and the IC50 (D-aspartate oxidase) was over 7.64 µM.

— ChEMBL document CHEMBL1136932, “Discovery, SAR, and pharmacokinetics of a novel 3-hydroxyquinolin-2(1H)-one series of potent D-amino acid oxidase (DAAO) inhibitors” (J Med Chem, 2009)
